According to ChEMBL document CHEMBL5126648, “Charting the Chemical Space of Acrylamide-Based Inhibitors of zDHHC20” (ACS Med Chem Lett, 2022):
Calls of active or inactive are those of the source. No cut-off for these calls is given here.

Experiments:
[1] = target: T1, Palmitoyltransferase ZDHHC2 (Homo sapiens, UniProt Q9UIJ5); assay: Inhibition of human myc-His6-tagged zDHHC2 expressed in HEK293T cells using 5-FAM-GTQGCMGLPCVVM-COOH as substrate preincubated for 30 mins followed by substrate addition and measured at 1 min interval for 2 hrs in presence of palmitoyl-CoA by fluorescence polarization assay
T1 sequence (Q9UIJ5 whole entry): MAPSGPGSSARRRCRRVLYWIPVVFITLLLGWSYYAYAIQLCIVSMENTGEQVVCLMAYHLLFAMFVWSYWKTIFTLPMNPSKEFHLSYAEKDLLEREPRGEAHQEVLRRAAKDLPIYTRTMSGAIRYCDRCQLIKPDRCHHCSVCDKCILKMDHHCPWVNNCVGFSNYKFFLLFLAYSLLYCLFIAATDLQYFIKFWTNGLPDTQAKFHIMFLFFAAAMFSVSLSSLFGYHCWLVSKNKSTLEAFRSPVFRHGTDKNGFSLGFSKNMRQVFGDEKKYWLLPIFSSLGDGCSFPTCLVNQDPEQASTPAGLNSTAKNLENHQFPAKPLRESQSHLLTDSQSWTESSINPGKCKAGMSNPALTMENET

[2] = target: T2, Palmitoyltransferase ZDHHC20 (Homo sapiens, UniProt Q5W0Z9); assay: Inhibition of human myc-His6-tagged zDHHC20 expressed in HEK293T cells using 5-FAM-GTQGCMGLPCVVM-COOH as substrate preincubated for 1 hr followed by substrate addition and measured at 1 min interval for 2 hrs in presence of palmitoyl-CoA by fluorescence polarization assay
T2 sequence (Q5W0Z9 whole entry): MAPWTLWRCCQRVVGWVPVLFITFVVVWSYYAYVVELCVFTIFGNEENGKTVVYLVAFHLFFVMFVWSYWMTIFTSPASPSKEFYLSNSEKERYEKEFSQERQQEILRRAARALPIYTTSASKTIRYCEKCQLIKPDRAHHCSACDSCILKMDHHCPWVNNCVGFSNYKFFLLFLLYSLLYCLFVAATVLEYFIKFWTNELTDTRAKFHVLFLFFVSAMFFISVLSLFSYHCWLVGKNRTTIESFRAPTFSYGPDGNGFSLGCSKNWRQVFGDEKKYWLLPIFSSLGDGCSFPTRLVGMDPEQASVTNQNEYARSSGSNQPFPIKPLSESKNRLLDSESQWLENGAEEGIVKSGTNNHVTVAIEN
Method in brief: (§1)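 Purified zDHHC20 run in the acyl-cLIP assay, an earlier adaptation by the same group. Enzyme-mediated acylation of a peptide is read as polarized fluorescence.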

[3] = target: T3, Palmitoyltransferase ZDHHC2 (Homo sapiens) (UniProt Q9UIJ5); assay: Inhibition of human myc-His6-tagged zDHHC2 expressed in HEK293T cells at 10 uM using 5-FAM-GTQGCMGLPCVVM-COOH as substrate preincubated for 30 mins followed by substrate addition and measured at 1 min interval for 2 hrs in presence of palmitoyl-CoA by fluorescence polarization assay; details: time 150.0 min
T3 sequence (whole entry): T1 sequence (Q9UIJ5 whole entry)

[4] = Lipophilicity, log P of compound; type: physicochemical; details: octanol/water
[5] = target: T3, Palmitoyltransferase ZDHHC2 (Homo sapiens); assay: Binding affinity to human myc-His6-tagged zDHHC2 expressed in HEK293T cells at 1 uM measured after 1 hr by TAMRA-azide-labelled in-gel fluorescence analysis; type: cell-based
Method in brief: (§2)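 Myc-tagged enzyme overexpressed in HEK293T cells; cells treated with probe at 1 μM for 1 h. Lysates then clicked to TAMRA-azide, proteins resolved by SDS-PAGE and read by in-gel fluorescence. Expression checked by anti-myc Western blot. n = 2.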

[6] = target: T4, Palmitoyltransferase ZDHHC20 (Homo sapiens) (UniProt Q5W0Z9); assay: Binding affinity to human myc-His6-tagged zDHHC20 expressed in HEK293T cells at 1 uM measured after 1 hr by TAMRA-azide-labelled in-gel fluorescence analysis; type: cell-based; method in brief: as §2
T4 sequence (whole entry): T2 sequence (Q5W0Z9 whole entry)

[7] = target: T4, Palmitoyltransferase ZDHHC20 (Homo sapiens); assay: Inhibition of human myc-His6-tagged zDHHC20 expressed in HEK293T cells at 10 uM using 5-FAM-GTQGCMGLPCVVM-COOH as substrate preincubated for 1 hr followed by substrate addition and measured at 1 min interval for 2 hrs in presence of palmitoyl-CoA by fluorescence polarization assay; details: time 3.0 hrs; method in brief: as §1

Row | Structure (SMILES) | IC50 [1] | IC50 [2] | logP [4] | also measured
1 | CCCCCCCCCCCCCCNC(=O)/C=C\C(=O)OCC#N | 2660 nM | 2870 nM |  | 
2 | C=CC(=O)N(CC#N)CCOCCCCCCCCCCC |  | 1970 nM | 4.1 | inhibition [3]: Active
3 | C#CCN(CCCCCCCCCCCCCC)C(=O)C=C |  |  |  | Activity [5]: Active; Activity [6]: Active
4 | C#CCOC(=O)/C=C\C(=O)NCCCCCCCCCCCCCC |  | 3430 nM |  | Activity [5]: Active; Activity [6]: Active; inhibition [3]: Active
5 | CCCCCCCCCCCCCCNC(=O)/C=C\C(=O)Oc1ccccc1 | 2020 nM |  |  | inhibition [7]: 50%
6 | CCCCCCCCCCCCCCNC(=O)/C=C\C(=O)OCc1cn(CCOCCOCCOCCO)nn1 |  |  | 4.55 | inhibition [7]: Active
7 | CCCCCCCCCCCCCCC(Br)C(=O)O (centres undefined) | 2020 nM | 5550 nM |  | 
8 | CCCCCCCCCCCCCCNC(=O)/C=C\C(=O)OC |  |  |  | inhibition [7]: Active
9 | C#CCOC(=O)/C=C/C(=O)NCCCCCCCCCCCCCC |  |  |  | Activity [5]: Active; Activity [6]: Active

Continued, in another order:

Row | IC50 [1] | IC50 [2] | logP [4] | Structure (SMILES) | also measured
10 | 590 nM | 1350 nM | 5.48 | C=CC(=O)N(CC#N)CCCCCCCCCCCCCC | inhibition [3]: Active
11 |  | 3450 nM |  | CCCCCCCCCCCCCCN(CC#N)C(=O)/C=C\C(=O)O | 
12 |  | 9730 nM | 3.33 | CCCCCCCCCCCCCCNC(=O)/C=C\C(=O)OCc1cn(CCCNC(=O)CCNC(=O)[C@H](O)C(C)(C)CO)nn1 | 
13 | 59900 nM | 21400 nM |  | C=CC(=O)NCCCCCCCCCCCCCC | 
